NPY-Y2 antag: NPY-Y2 receptor antagonists, primary screen, cell-based. NPY-Y2 expressing cells, antagonist mode. inhibition, % at 2.7 µM. 140,000 compounds, 0.99% hits. AID 793, 2007;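 also: 0% = vehicle with agonist challenge and 100% = reference antagonist with challenge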
Target sequence (P49146 whole entry, looked up): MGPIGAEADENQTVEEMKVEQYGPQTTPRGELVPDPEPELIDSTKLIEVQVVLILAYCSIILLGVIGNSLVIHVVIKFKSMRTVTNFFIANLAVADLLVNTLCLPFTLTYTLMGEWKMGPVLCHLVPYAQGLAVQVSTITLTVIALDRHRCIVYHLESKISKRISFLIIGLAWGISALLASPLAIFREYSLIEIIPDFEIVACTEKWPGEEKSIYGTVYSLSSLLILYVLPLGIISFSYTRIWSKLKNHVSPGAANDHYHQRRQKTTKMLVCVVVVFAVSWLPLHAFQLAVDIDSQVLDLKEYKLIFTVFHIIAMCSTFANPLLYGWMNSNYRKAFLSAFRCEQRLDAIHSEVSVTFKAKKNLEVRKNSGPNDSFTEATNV
NPY Y1 blocker: NPY-Y1 receptor antagonists, primary screen, cell-based | Neuropeptide Y receptor type 1 (Homo sapiens), P25929 | HEK293-CNG Y1 cells, membrane potential fluorescence; NPY at EC95, then isoproterenol | inhibition, % at 3.6 µM | 200,000 compounds, 1% hits | AID 1040, 2008;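 active = inhibition above the campaign mean inhibition of all tested compounds plus 3 SD, cut at about 20% in these data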;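 also: 0% = DMSO wells given NPY plus isoproterenol and 100% = isoproterenol alone without NPY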
Target sequence (P25929 whole entry, looked up): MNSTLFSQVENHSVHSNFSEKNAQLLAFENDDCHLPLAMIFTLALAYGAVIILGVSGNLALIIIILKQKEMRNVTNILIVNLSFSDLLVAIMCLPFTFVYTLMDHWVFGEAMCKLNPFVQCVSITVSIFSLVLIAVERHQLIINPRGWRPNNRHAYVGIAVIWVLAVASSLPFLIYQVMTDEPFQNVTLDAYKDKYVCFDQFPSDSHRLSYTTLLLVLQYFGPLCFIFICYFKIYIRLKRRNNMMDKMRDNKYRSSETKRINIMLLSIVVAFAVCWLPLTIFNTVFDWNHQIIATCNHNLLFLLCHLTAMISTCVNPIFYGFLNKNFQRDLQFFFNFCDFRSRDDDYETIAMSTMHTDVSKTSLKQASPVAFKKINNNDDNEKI
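material = HEK293 cells with Y1 receptor plus CNG channel | also added = NPY 25 nM then isoproterenol 1 µM plus Ro 20-1724 25 µM | schedule = dye 3 h, compound 60 min room temperature, stimulation 45 min | measured by = membrane potential fluorescence | benchmarks = high control isoproterenol alone, low control NPY with isoproterenol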
NPY-Y2 PAM-ag: NPY-Y2 potentiators or agonists, primary screen, cell-based. cells expressing NPY-Y2, potentiator/agonist read-out. Neuropeptide Y receptor type 2 (Homo sapiens), P49146. AID 1359, 2008. 220,000 compounds, 0.45% hits. activation, % at 3.6 µM; in the data active = activation above about 27%;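 also: cells stimulated with NPY near EC25 plus isoproterenol at EC100; 0% = vehicle plus submaximal agonist and 100% = vehicle plus saturating agonist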
NPY-Y1 PAM-ag: NPY-Y1 receptor potentiators or agonists, primary screen, cell-based; Neuropeptide Y receptor type 1 (Homo sapiens), P25929; NPY-Y1 expressing cells, potentiator/agonist activation; activation, % at 3.6 µM; 220,000 compounds, 0.37% hits; AID 1304, 2008; in the data active = activation above about 33%, passing the limit was not always enough;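 also: cells stimulated with NPY at EC10 then isoproterenol at EC100; 0% = low agonist plus stimulus and 100% = saturating agonist plus stimulus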
NPY-Y1 ant conf: NPY-Y1 receptor antagonists, retest of hits, confirmation, HEK293-CNG cells, membrane potential fluorescence, triplicate; cAMP; NPY challenge against isoproterenol-raised cAMP; shares compounds with NPY Y1 blocker; 1,200 compounds, 21% hits; inhibition, % at 3.6 µM; in the data active = inhibition above about 20%;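 also: 0% = vehicle with agonist plus stimulus and 100% = stimulus alone without agonist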
NPY-Y2 antag ct: NPY-Y2 receptor antagonists, selectivity check, confirmation, counter-screen for NPY-Y1 antagonist project, HEK293-CNG cells, membrane potential fluorescence, triplicate | shares compounds with NPY Y1 blocker | antagonism; cells given NPY, then isoproterenol | inhibition, % at 3.6 µM | 1,200 compounds, 28% hits | AID 1255, 2008;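 also: 0% = DMSO with agonist challenge and 100% = reference antagonist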
* marks the source's active call; other numbers are inactive results; · = not tested or not shown. Compounds with a hit are over-represented: about 1.8% of the library has one in this group of screens. Rule as the data show it, unless noted: active = inhibition above about 17%; inactive = the rest.

SMILES | NPY-Y2 antag | NPY Y1 blocker | NPY-Y2 PAM-ag | NPY-Y1 PAM-ag | NPY-Y1 ant conf | NPY-Y2 antag ct
COc1ccc2c(c1)C(SCC(=O)NCCc1ccc(Cl)cc1)CC(C)(C)O2 (stereo not given) | 3.3 | 2.1 | -3.6 | -12.4 | · | ·
O=C(c1ccc(S(=O)(=O)c2ccccc2Cl)c([N+](=O)[O-])c1)N1CCCCCC1 | 1.4 | -4.0 | 16.1 | -5.4 | · | ·
CCc1nccn1S(=O)(=O)c1ccc2ccc(C)cc2c1 | 15.3 | 33.5* | -43.3 | -35.9 | 16.3 | 15.0
O=C1N(Cc2cccc(Cl)c2)C[C@@H]2C[C@@H](c3ccsc3)N3CCC[C@@]123 | · | 28.7* | 3.6 | 3.5 | 3.6 | 5.0
Cc1ccc(-c2cc(C(F)(F)F)n3ncc(C(=O)O)c3n2)cc1 | 1.7 | 20.6* | -10.1 | -2.4 | 1.7 | 2.8
NNC(=O)C1=NOC2COC3(CCN(c4ncccn4)CC3)OCC12 (stereo not given) | · | 1.1 | -2.1 | -0.3 | · | ·
CC(=O)N(CCC(Cc1ccccc1)c1ccc2c(c1)OCO2)Cc1ccc(Cl)cc1 (stereo not given) | 9.2 | 12.3 | -18.4 | -7.2 | · | ·
Cc1nc2ccccc2c(=O)n1NC(=O)Cc1ccc([N+](=O)[O-])cc1 | · | -0.9 | 14.3 | 5.3 | · | ·
Cc1ccc(CSc2nc3ccccc3cc2C=O)cc1 | -1.7 | 23.3* | -3.0 | 1.9 | 1.4 | 6.2
Cn1c(=NCC(O)COc2ccccc2)sc2ccccc21 (stereo not given) | 12.3 | 22.0* | -22.6 | -57.5 | 6.9 | 14.7
O=C(NC(=S)Nc1ccc(Oc2ccccc2)cc1)c1ccc(Cl)cc1 | 4.5 | 20.4* | -5.8 | -34.1 | 9.4 | 10.5
Brc1ccc(C2=Nn3c(nnc3-c3n[nH]c4c3CCC4)SC2)cc1 | 15.3 | 21.9* | -39.9 | -49.8 | 14.0 | 20.5*
CCOC(=O)c1c(C)n(-c2ccc(C)cc2)c2ccc(O)c(CN(C)C)c12 | · | 50.5* | -14.2 | -42.7 | 51.7* | 55.4*
Cc1cccc(OCc2nnc(SCC(=O)Nc3cccc(C(=O)N4CCOCC4)c3)o2)c1C | 3.8 | -1.3 | 8.4 | 5.0 | · | ·
CCCC(C)NC(=O)CSc1nc2ccc(C)cc2[nH]1 (stereo not given) | · | -1.5 | -12.6 | -17.5 | · | ·
COc1ccc(N2CCN(c3oc(-c4ccco4)nc3C#N)CC2)cc1 | 6.7 | 21.8* | -16.4 | -48.9 | 5.8 | 6.8
c1cn2c(Nc3ccc4c(c3)OCCO4)c(-c3ccc(N4CCOCC4)cc3)nc2cn1 | · | · | -19.4 | 18.0 | · | ·
Cc1cc(C)nc(N2CCC(C(=O)NNC(=O)Cc3ccccc3)CC2)n1 | · | · | -12.2 | -5.0 | · | ·
CCCOc1ccccc1C1CC(=O)NC2=C1C(=O)CCC2 (stereo not given) | 3.6 | -2.9 | 8.4 | 23.4 | · | ·
COC(=O)[C@@]1(Cc2ccc(OC)cc2)[C@H]2c3cc(C(=O)N(C)C)n(Cc4ccc(OC(F)(F)F)cc4)c3C[C@H]2CN1C(=O)c1ccccc1 | 16.0 | 35.1* | 8.7 | 3.4 | 14.3 | 6.4
Cc1cccc(C(=O)NCCNc2nc3cc(C)c(C)cc3cc2C)c1 | · | 45.0* | -47.4 | -103.3 | 29.5* | 33.1*
Cc1cccc(NC(NC(=O)c2ccccc2[N+](=O)[O-])C(Cl)(Cl)Cl)c1 (stereo not given) | 0.5 | 2.5 | 12.5 | -6.9 | · | ·
O=C(O)CC/C(=C\c1ccc(N2CCOCC2)c([N+](=O)[O-])c1)c1nc2ccccc2s1 | · | 40.6* | -39.5 | -54.1 | 54.4* | 79.4*
c1ccc2c(N3CCCCC3)nc(N3CCOCC3)nc2c1 | · | 4.0 | -6.5 | -12.7 | · | ·
COc1ccc(C(=O)Cn2nc(CNc3ccc(Br)cc3)[n+]3c2CCCCC3)cc1 | · | -3.1 | -5.9 | -1.7 | · | ·
SMILES | NPY-Y2 antag | NPY Y1 blocker | NPY-Y2 PAM-ag | NPY-Y1 PAM-ag | NPY-Y1 ant conf | NPY-Y2 antag ct
O=C(Nc1ccc(C(=O)N2CCCC2)cc1)c1ccccc1F | 1.7 | -1.6 | 13.6 | 10.7 | · | ·
Cc1ccc(C)c(N2CCN(C(=O)C(Cc3ccccc3)n3cccc3)CC2)c1 (stereo not given) | 12.7 | 24.9* | -26.7 | -23.5 | 10.7 | 15.0
COc1cc(C(=O)Nc2c(C)cc(C)cc2C)c([N+](=O)[O-])cc1OC | 3.0 | -3.3 | 2.4 | 3.3 | · | ·
NC(=O)c1cccn1Cc1ccccc1Cl | 5.6 | 5.1 | 9.8 | -1.5 | · | ·
CC1=CC(C)(C)N2C(=O)C3(NCCc4c3[nH]c3ccccc43)c3cccc1c32 (stereo not given) | · | 4.2 | -3.8 | 22.9 | · | ·
COCCNC(=O)C(=O)NNC(=O)CCc1ccccc1 | · | -2.8 | -14.8 | -15.1 | · | ·
CN(C)CCNC(=S)NC1CCCCC1 | · | 7.4 | -19.6 | 1.1 | · | ·
Nc1c(C(=O)Nc2ccccc2)sc2nc3c(c(-c4ccco4)c12)CCCC3 | 0.3 | 6.0 | -15.8 | -49.9 | · | ·
Cc1ccc(S(=O)(=O)Nc2cc(C)nn2-c2ccccc2)cc1 | 1.8 | 33.0* | 7.1 | -11.1 | -1.5 | -0.8
O=C(N/N=C/c1ccccc1)c1ccc(N2CCOCC2)c([N+](=O)[O-])c1 | 3.1 | 7.1 | -3.7 | 0.4 | · | ·
O=C(COC(=O)c1cc(-c2ccccc2)nc2ccccc12)Nc1ccc2c(c1)OCO2 | 0.5 | -0.3 | -10.8 | -3.6 | · | ·
O=C(Nc1ccc(F)cc1)c1sc2cc(C(F)(F)F)cnc2c1-c1cccs1 | 7.8 | 22.9* | -36.3 | -67.7 | 12.5 | 16.8
CC(C)CC(COCc1cccc(Cl)c1)N1CCN(C(=O)c2ccc(C(F)(F)F)cc2)CCC1=O (stereo not given) | 12.9 | 26.9* | -2.8 | -9.3 | 14.4 | 7.5
O=C(O)CCC(=O)N1CCc2cc(S(=O)(=O)NC3CCCC3)ccc21 | 0.2 | -2.1 | 13.4 | 0.6 | · | ·
Cc1ccc(-n2cc(CNCC3CC(=O)N(C4CC4)C3)c(-c3cccc(C)c3)n2)cc1 (stereo not given) | · | 21.8* | -29.2 | -39.7 | 10.0 | 16.5
CCO/C=C/C(O)(CNC(=O)c1ccc(C(C)(C)C)cc1)C(F)(F)F (stereo not given) | 4.8 | -3.2 | -11.4 | -9.4 | · | ·
COc1cccc(-c2cc(C(=O)N3CCN(C(c4ccccc4)c4ccccc4)CC3)no2)c1 | 6.8 | 23.6* | -6.3 | -31.1 | 6.5 | 7.6
Clc1ccc(-c2csc(Nc3ccccc3)[n+]2Cc2ccco2)c(Cl)c1 | · | 31.8* | -10.4 | -6.3 | 22.8* | 11.5
O=C(NC1CCCC1)C(c1ccccc1F)N(C(=O)Cc1cccs1)c1ccc2c(c1)OCCO2 (stereo not given) | 7.6 | 20.5* | 5.0 | -7.5 | 10.2 | 7.5
Cc1ccc(C(=O)CSc2nnc(COc3cccc(C)c3)o2)cc1 | 12.6 | 20.9* | -24.2 | -42.8 | 10.2 | 10.2
Cc1cccc2cc(CN(Cc3ccco3)C(=O)Nc3cccc(C#N)c3)c(Cl)nc12 | 9.1 | 34.1* | -32.5 | -27.2 | 18.6 | 8.6
CCCCNS(=O)(=O)c1ccc2c(c1)oc(=O)n2CC(=O)OCC | -0.7 | -2.8 | 2.0 | 16.6 | · | ·
O=C(NC(=S)Nc1ccc(CN2CCCCC2)cc1)c1cccc(OCc2ccccc2)c1 | · | 41.6* | -56.8 | -52.6 | 42.3* | 52.6*
CCC(C)(C)n1nnnc1C(c1ccc(C)cc1)N1CCN(Cc2cccnc2)CC1 (stereo not given) | -0.3 | 9.1 | -5.1 | 6.3 | · | ·

Assay outcomes (PubChem BioAssay)
